Measured values taken from ChEMBL document CHEMBL1158588, “Discovery of brain-penetrant, orally bioavailable aminothienopyridazine inhibitors of tau aggregation” (J Med Chem, 2010).
Values after ≈ are worked out from the molar mass of the structure shown. Active and inactive are the calls of the source. No cut-off for these calls is given here.

Experiments:
[1] = Aqueous solubility in sodium acetate buffer at pH 7.0 by turbidimetric measurements; type: physicochemical
Procedure, shortened: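 Compounds were serially diluted 2.5-fold in DMSO, then diluted 100-fold into 100 mM NaOAc pH 7.0 (final 200 µM down to 0.03 µM, 1% DMSO). Plates were agitated for 2.5 h and absorbance was read at 550–700 nm with the DMSO blank subtracted. The solubility limit was taken as the concentration before the one where mean absorbance exceeded 0.03 AU.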

[2] = Inhibition of tau40 protein aggregation by orthogonal sedimentation based SDS-PAGE relative to control; parameters: concentration or dose not given beside the values; details: concentration not given here
[3] = species on record: Homo sapiens; experiment: Inhibition of human full length tau40 protein-mediated bovine brain tubulin assembly at 62.5 uM by MT assembly assay
Procedure, shortened: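 Wild-type full-length human tau40 (2N4R, 25 µM) was preincubated with compound at 62.5 µM in RAB pH 6.9 for 120 min at room temperature. Bovine brain tubulin and GTP were then added, giving final concentrations of 30 µM tubulin, 20 µM tau, 50 µM compound and 2 mM GTP. Absorbance at 340 nm was read every minute for 45 min at 37 °C.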

[4] = Inhibition of K18PL tau protein aggregation by orthogonal sedimentation based SDS-PAGE relative to control; details: concentration not given here
[5] = test system: HEK293; experiment: Cytotoxicity against HEK293 cells up to 100 uM after 72 hrs by alamar blue assay; type: cell-based; details: human, hek293, 72 h
Procedure, shortened: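 HEK-293 cells were plated at 20,000 per well in DMEM with 10% FCS. After 24 h, half-log compound dilutions starting at 200 µM were added. Cells were cultured for 72 h, and viability was read by Alamar blue fluorescence. CC50 values were fitted from the curves.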

[6] = test system: Brain; experiment: Drug level in brain of B6C3F1 mouse at 5 mg/kg, ip by LC-MS/MS analysis; type: ADME, organism-based; parameters: dose 5 mg/kg, route intraperitoneal; details: in vivo
Procedure, shortened: (§1)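 Three female B6C3F1 mice per compound were given 5 mg/kg i.p. Brain and plasma were sampled at a single 1 h time point. Brain was homogenized 1:2 w/v in 10 mM ammonium acetate pH 5.7, and plasma was collected in EDTA. Samples were extracted with acetonitrile and quantified by LC-MS/MS MRM against spiked calibration curves. B/P was taken as the brain/plasma ratio.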

[7] = test system: Plasma; experiment: Drug level in plasma of B6C3F1 mouse at 5 mg/kg, ip by LC-MS/MS analysis; type: ADME, organism-based; parameters: dose 5 mg/kg, route intraperitoneal; details: in vivo; procedure, shortened: as §1
[8] = Inhibition of heparin-induced K18PL tau protein aggregation assessed as thioflavin T binding by fluorescence assay relative to control; details: concentration not given here
[9] = AUC (0.5 to 16 hrs) in plasma of B6C3F1 mouse at 2 mg/kg, iv; type: ADME, organism-based; parameters: time upper 16 hr, time lower 0.5 hr, dose 2 mg/kg, route intravenous
Procedure, shortened: (§2)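 Female B6C3F1 mice, two months old, given 2 mg/kg i.v., three mice per time point at 0.5, 1, 2, 4, 8 and 16 h. Brain hemispheres were homogenized in 10 mM ammonium acetate pH 5.7, and plasma was taken from EDTA blood. Both were extracted with acetonitrile and measured by LC-MS/MS (MRM) against spiked standard curves at 4–4000 ng/mL.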

[10] = Ratio of drug level from brain to plasma of B6C3F1 mouse at 2 mg/kg, iv; type: ADME, organism-based; parameters: dose 2 mg/kg, route intravenous; details: read-out: BPR; procedure, shortened: as §2
[11] = AUC (0.5 to 16 hrs) in plasma of B6C3F1 mouse at 5 mg/kg, po; type: ADME, organism-based; parameters: time 0.5-16 hr, dose 5 mg/kg, route oral
Procedure, shortened: (§3)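 Mice were dosed by oral gavage at 5 mg/kg. […] Bioavailability was obtained by comparing plasma AUC after oral dosing with AUC after 2 mg/kg i.v.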

[12] = AUC (0.5 to 16 hrs) in brain of B6C3F1 mouse at 2 mg/kg, iv; type: ADME, organism-based; parameters: time upper 16 hr, time lower 0.5 hr, dose 2 mg/kg, route intravenous; procedure, shortened: as §2
[13] = test system: Plasma; experiment: Elimination half life in plasma of B6C3F1 mouse at 2 mg/kg, iv; type: ADME, organism-based; parameters: dose 2 mg/kg, route intravenous; details: in vivo
Procedure, shortened: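 Female B6C3F1 mice received 2 mg/kg i.v., three per time point. Plasma levels were measured by LC-MS/MS with 1/x-weighted calibration, averaging triplicate injections. Half-life was derived from the elimination rate constant, taken as the slope of ln plasma concentration against time over the 4, 8 and 16 h points.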

[14] = Oral bioavailability in B6C3F1 mouse at 5 mg/kg; type: ADME, organism-based; details: in vivo; procedure, shortened: as §3
[15] = Ratio of drug level from brain to plasma of B6C3F1 mouse at 5 mg/kg, ip by LC-MS/MS analysis; type: ADME, organism-based; parameters: dose 5 mg/kg, route intraperitoneal; procedure, shortened: as §1

| solubility kinetic [1] [µM] | inhibition [2] [%] | inhibition [3] | inhibition [4] [%] | Drug uptake [6] [ng/g] | Drug uptake [7] [ng/mL] | inhibition [8] [%] | AUC(0-t) [9] [ng·h/mL] | Kp [10] | AUC(0-t) [11] [ng·h/mL] | AUC(0-t) [12] [ng·h/mL] | beta t1/2 [13] | bioavailability [14] [%] | BPR [15] | SMILES | Activity [5] |
| --- | --- | --- | --- | --- | --- | --- | --- | --- | --- | --- | --- | --- | --- | --- | --- |
| > 200 | 62 | inactive | 79 | 121 | 5230 | 84 |  |  |  |  |  |  |  | Nc1scc2c(C(=O)O)nn(-c3ccc(Cl)cc3)c(=O)c12 | Non-toxic |
| 80 (≈ 29 µg/mL) | 58 | inactive | 62 | 122 | 138 | 75 |  |  |  |  |  |  |  | CCN(C)C(=O)c1nn(-c2ccc(Cl)cc2)c(=O)c2c(N)scc12 | Non-toxic |
| 13 (≈ 4.35 µg/mL) | 61 | inactive | 68 | 34 | 70 | 78 |  |  |  |  |  |  |  | CNC(=O)c1nn(-c2ccc(Cl)cc2)c(=O)c2c(N)scc12 | Non-toxic |
| 32 (≈ 11.2 µg/mL) | 87 | inactive | 94 | 886 | 500 | 84 |  |  |  |  |  |  |  | CCNC(=O)c1nn(-c2ccc(Cl)cc2)c(=O)c2c(N)scc12 | Non-toxic |
| 32 (≈ 11.6 µg/mL) | 45 | inactive | 65 | 1100 | 499 | 83 |  |  |  |  |  |  |  | CC(C)NC(=O)c1nn(-c2ccc(Cl)cc2)c(=O)c2c(N)scc12 | Non-toxic |
| 13 (≈ 5.29 µg/mL) | 55 | inactive | 58 | 641 | 316 | 85 |  |  |  |  |  |  |  | CC(C)NC(=O)c1nn(-c2ccc(Br)cc2)c(=O)c2c(N)scc12 | Non-toxic |
| 13 (≈ 4.55 µg/mL) | 48 | inactive | 70 | 67 | 20 | 71 |  |  |  |  |  |  |  | CCOC(=O)c1nn(-c2ccc(Cl)cc2)c(=O)c2c(N)scc12 | Non-toxic |
| 32 (≈ 11.2 µg/mL) | 69 | inactive | 69 | 14 | 30 | 75 |  |  |  |  |  |  |  | CN(C)C(=O)c1nn(-c2ccc(Cl)cc2)c(=O)c2c(N)scc12 | Non-toxic |
| 32 (≈ 11.5 µg/mL) | 58 | inactive | 69 | 1299 | 823 | 83 | 297 | 1.58 | 526 | 469 | >= 2.5 hr | 70 |  | Nc1scc2c(C(=O)NC3CC3)nn(-c3ccc(Cl)cc3)c(=O)c12 | Non-toxic |
| 32 (≈ 11.6 µg/mL) | 61 | inactive | 44 | 436 | 84 | 79 |  |  |  |  |  |  | 5.2 | CC(C)OC(=O)c1nn(-c2ccc(Cl)cc2)c(=O)c2c(N)scc12 | Non-toxic |
